The target of assay [1] is T1, Farnesyl diphosphate synthase (Toxoplasma gondii, UniProt Q197X6).
T1 sequence (Q197X6 whole entry): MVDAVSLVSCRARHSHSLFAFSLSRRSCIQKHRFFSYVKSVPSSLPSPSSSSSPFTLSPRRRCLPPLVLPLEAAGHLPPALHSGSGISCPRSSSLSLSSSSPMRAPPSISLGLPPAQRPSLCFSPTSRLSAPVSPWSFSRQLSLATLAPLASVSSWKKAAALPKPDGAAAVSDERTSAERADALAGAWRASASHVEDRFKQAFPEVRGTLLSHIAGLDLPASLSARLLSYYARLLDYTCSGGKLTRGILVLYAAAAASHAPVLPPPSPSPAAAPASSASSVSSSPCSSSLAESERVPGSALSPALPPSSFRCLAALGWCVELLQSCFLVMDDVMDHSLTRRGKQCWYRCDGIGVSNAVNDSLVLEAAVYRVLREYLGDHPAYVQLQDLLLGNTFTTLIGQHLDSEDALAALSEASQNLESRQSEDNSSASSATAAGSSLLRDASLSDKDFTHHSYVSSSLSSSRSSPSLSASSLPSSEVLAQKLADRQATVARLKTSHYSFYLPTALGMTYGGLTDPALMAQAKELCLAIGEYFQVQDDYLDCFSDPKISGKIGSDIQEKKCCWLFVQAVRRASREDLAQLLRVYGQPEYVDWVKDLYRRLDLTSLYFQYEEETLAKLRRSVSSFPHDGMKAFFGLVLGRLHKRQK
Kind of assay: Inhibition of Toxoplasma gondii FPPS. An outline of the steps: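 Recombinant TgFPPS (10–20 ng) started into prewarmed buffer of 10 mM Hepes pH 7.4, 1 mM MgCl2, 2 mM DTT, 100 μM [4-14C]IPP, 100 μM DMAPP; 30 min at 37 °C; quenched with HCl, then alkalinised; hexane-extracted product counted by scintillation.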

Assay [2] deals with Trypanosoma cruzi. Kind of assay: Growth inhibition of Trypanosoma cruzi amastigotes in rat L6E9 cells. The assay is classed as functional, organism-based.
The subject of the next assay is Toxoplasma gondii. Kind of assay: Growth inhibition of Toxoplasma gondii tachyzoites in HFF cells. The format is functional, organism-based.
The target of assay [3] is T2, Farnesyl diphosphate synthase (Trypanosoma cruzi, UniProt Q8WS26).
T2 sequence (Q8WS26 whole entry): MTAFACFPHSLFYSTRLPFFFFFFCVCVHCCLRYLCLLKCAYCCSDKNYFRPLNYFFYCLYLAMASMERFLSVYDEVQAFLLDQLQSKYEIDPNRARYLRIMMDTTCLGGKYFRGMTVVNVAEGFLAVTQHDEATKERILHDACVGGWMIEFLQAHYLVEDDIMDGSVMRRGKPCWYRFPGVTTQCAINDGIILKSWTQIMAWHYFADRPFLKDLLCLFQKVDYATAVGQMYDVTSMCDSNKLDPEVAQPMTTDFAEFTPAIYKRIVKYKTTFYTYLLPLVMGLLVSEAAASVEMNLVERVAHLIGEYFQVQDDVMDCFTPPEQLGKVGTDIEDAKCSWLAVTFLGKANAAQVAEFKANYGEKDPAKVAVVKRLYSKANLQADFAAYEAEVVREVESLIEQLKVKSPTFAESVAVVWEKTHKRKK
Nature of the assay: Inhibition of Trypanosoma cruzi FPPS. An outline of the steps: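 Recombinant TcFPPS (10–20 ng) started into prewarmed buffer of 10 mM Hepes pH 7.4, 5 mM MgCl2, 2 mM DTT, 100 μM [4-14C]IPP, 100 μM DMAPP; 30 min at 37 °C; quenched with HCl, then alkalinised; hexane-extracted product counted by scintillation.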

Assay [4] concerns Trypanosoma cruzi. Kind of assay: Growth inhibition of Trypanosoma cruzi amastigotes in rat L6E9 cells at 10 uM. The settings on record: read-out: GI. The format is functional.

Among the data in ChEMBL document CHEMBL1143873, “Synthesis and biological evaluation of 2-alkylaminoethyl-1,1-bisphosphonic acids against Trypanosoma cruzi and Toxoplasma gondii targeting farnesyl diphosphate synthase” (Bioorg Med Chem, 2008) are IC50 and inhibition of growth values, retold here.

One may read the IC50 as the concentration that gives 50% inhibition. Read a high IC50 as weaker potency.

As for `CC(C)CNCC(P(=O)(O)O)P(=O)(O)O`, the IC50 in assay [1] is 0.181 µM; in the assay with Trypanosoma cruzi [2], greater than 50 µM; with Toxoplasma gondii, 74.5 µM; in assay [3], 0.515 µM.

`O=P(O)(O)C(CNN1CCCC1)P(=O)(O)O`: the IC50 in assay [1] turned out to be 0.361 µM; in the assay with Trypanosoma cruzi [2], 14 µM; in the assay on Toxoplasma gondii, 13.3 µM; in assay [3] it was 0.76 µM.

`CCCCCCNCC(P(=O)(O)O)P(=O)(O)O`: the IC50 in assay [1] came to 0.137 µM; with Trypanosoma cruzi [2], 0.84 µM; with Toxoplasma gondii, 9.37 µM; in assay [3] it was 0.49 µM.

Take `O=P(O)(O)C(CNN1CCCCC1)P(=O)(O)O`: the IC50 in assay [1] turned out to be 0.165 µM; in the assay on Trypanosoma cruzi [2], 6.1 µM; with Toxoplasma gondii it was 70.6 µM; in assay [3] it was 0.287 µM.

Consider `CCCCCCCCNCC(P(=O)(O)O)P(=O)(O)O`, for which the IC50 in assay [1] worked out at 0.087 µM; in the assay with Trypanosoma cruzi [2] it was 4.1 µM; in the assay on Toxoplasma gondii it was 2.6 µM; in assay [3], 1.01 µM.

Turning to `O=P(O)(O)C(CNC1CCCCC1)P(=O)(O)O`, the values for the IC50 (in assay [1]; in the assay with Toxoplasma gondii; in assay [3]) were 0.337 µM, 57.3 µM and 0.013 µM, respectively. Also, the inhibition of growth at 10 µM in the assay with Trypanosoma cruzi [4] is 36.3%.

For `CCCCCCCNCC(P(=O)(O)O)P(=O)(O)O`, the IC50 in assay [1] was 0.095 µM; in the assay with Trypanosoma cruzi [2], 10 µM; in the assay with Toxoplasma gondii it was greater than 50 µM; in assay [3] it was 0.058 µM.

Take `CC(C)CCNCC(P(=O)(O)O)P(=O)(O)O`: the half-inhibitory concentration (IC50) in assay [1] stood at 0.275 µM; in the assay with Trypanosoma cruzi [2], 10 µM; in the assay on Toxoplasma gondii it was 36.9 µM; in assay [3], 0.42 µM.

Take `CCC(C)NCC(P(=O)(O)O)P(=O)(O)O` (stereo not drawn): the IC50 is 0.112 µM in assay [1], greater than 50 µM in the assay on Trypanosoma cruzi [2], greater than 100 µM in the assay on Toxoplasma gondii and 0.944 µM in assay [3].

`N#CSCCOc1ccc(Oc2ccccc2)cc1` came in with an IC50 in the assay on Trypanosoma cruzi [2] of 12 µM.

Regarding `CC(C)(C)NCC(P(=O)(O)O)P(=O)(O)O`, the IC50 is 0.286 µM in assay [1], 10 µM in the assay with Trypanosoma cruzi [2], 42.8 µM with Toxoplasma gondii and 1.21 µM in assay [3].

On to `CCCCNCC(P(=O)(O)O)P(=O)(O)O`, for which the IC50 in assay [1] is 0.206 µM; with Trypanosoma cruzi [2] it was 4.8 µM; with Toxoplasma gondii it was 48.7 µM; in assay [3], 2.28 µM.

For the compound `CC(C)NCC(P(=O)(O)O)P(=O)(O)O`, the IC50 was 0.253 µM in assay [1], greater than 50 µM with Trypanosoma cruzi [2], 69.8 µM with Toxoplasma gondii and 1.4 µM in assay [3].

For the compound `CCCNCC(P(=O)(O)O)P(=O)(O)O`, the IC50 in assay [1] was 0.298 µM; in the assay with Trypanosoma cruzi [2], greater than 50 µM; in the assay on Toxoplasma gondii, 6.33 µM; in assay [3], 0.038 µM.

For `CCCCCNCC(P(=O)(O)O)P(=O)(O)O`, the IC50 in assay [1] was 0.08 µM; in the assay with Trypanosoma cruzi [2], 0.54 µM; in the assay with Toxoplasma gondii, greater than 50 µM; in assay [3], 1.84 µM.

Compound `CCCCCCC(O)(P(=O)(O)O)P(=O)(O)O` showed an IC50 in the assay on Trypanosoma cruzi [2] of 18 µM.
